ABCG2 inh = human ABCG2 inhibition, ABCB1 as counter-screen | Q9UNQ0 | IgMXP3 cells, JC-1 efflux, flow cytometry | hit rate 0.1% among 190,000 | inhibition, % at 6.6 µM;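 active = inhibition above 80%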;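 note: 0% = DMSO and 100% = nicardipine control wells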
Target sequence (Q9UNQ0 whole entry, looked up): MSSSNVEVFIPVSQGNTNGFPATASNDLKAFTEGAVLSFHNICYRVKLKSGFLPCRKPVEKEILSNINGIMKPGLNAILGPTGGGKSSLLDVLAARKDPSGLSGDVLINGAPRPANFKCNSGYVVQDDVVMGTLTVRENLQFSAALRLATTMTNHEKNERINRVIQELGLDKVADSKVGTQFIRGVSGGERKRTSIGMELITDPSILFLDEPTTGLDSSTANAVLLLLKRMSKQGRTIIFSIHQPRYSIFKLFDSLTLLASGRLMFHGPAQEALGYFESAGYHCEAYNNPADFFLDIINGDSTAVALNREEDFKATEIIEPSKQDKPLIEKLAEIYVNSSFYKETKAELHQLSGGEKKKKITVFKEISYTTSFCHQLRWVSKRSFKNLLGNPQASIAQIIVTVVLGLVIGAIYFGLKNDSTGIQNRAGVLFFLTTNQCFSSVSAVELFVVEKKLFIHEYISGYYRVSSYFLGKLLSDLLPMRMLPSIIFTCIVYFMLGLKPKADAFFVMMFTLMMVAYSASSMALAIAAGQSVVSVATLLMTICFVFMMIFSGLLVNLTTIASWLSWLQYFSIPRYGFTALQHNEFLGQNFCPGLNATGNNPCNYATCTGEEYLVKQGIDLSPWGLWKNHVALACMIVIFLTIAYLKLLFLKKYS
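Read-out basis: Efflux inhibition in percent versus controls | Test system: ABCG2 IgMXP3 and barcoded ABCB1 CCRF-Adr cell mix | Quantity: 3 million cells/mL in well | Schedule: 10 min at 25 °C | Control set: Nicardipine as high control, DMSO as low control | Reagent: JC-1 as fluorescent efflux pump substrate | Signal: Flow cytometry of retained JC-1 fluorescence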
ABCB1 inh = human ABCB1 inhibition, ABCG2 as counter-screen; CCRF-Adr cells, JC-1 efflux, flow cytometry; hit rate 0.067% among 190,000; AID 1326; inhibition, % at 6.6 µM; P08183; in the data active = inhibition above about 40%;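 note: 0% = vehicle and 100% = reference inhibitor; higher value means more JC-1 retained so stronger ABCB1 efflux block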
PHOSPHO1 inh = PHOSPHO1 (human) inhibition; inhibition, % at 13.3 µM; Q8TCT1; hit rate 1.1% among 290,000; recombinant PHOSPHO1, absorbance phosphatase assay; AID 1565; in the data active = inhibition above about 60%
p47phox inh = blocks human p47phox regulatory protein of NADPH oxidases. P14598. p47phox/p22phox peptide binding, fluorescence polarization, 2 h. inhibition, % at 24.7 µM. hit rate 0.53% among 220,000. AID 1274;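 active = inhibition above about 30%, limit read from the data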;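 note: 0% = p47phox with labelled peptide and 100% = labelled peptide alone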
HSV replic up = increases HSV replication in cells | hit rate 0.005% among 220,000 | HSV replication augmentation in cells, fold increase | maximum fold increase; in the data active = maximum fold increase above about 1.5; inconclusive = no clear call, values can overlap the other calls; tested in PC3 cells
PKD1 inh = inhibitors of human PKD1 kinase; inhibition, % (no concentration beside the values); AID 797; PKD1 kinase fluorescence polarization assay; hit rate 0.056% among 200,000; in the data active = inhibition above about 50%
Numbers without * were called inactive. Only some compounds are listed: those with a hit (about 1.6% of all), similar ones and a draw of the others.

Results for CC1=NN(C(N)=S)C(=O)C1N=Nc1ccccc1C(=O)O (stereo not drawn) ?
PHOSPHO1 inh: 62*

Results for CCC1CC2(C)NC(=O)c3c(sc4c3CC(C)(C)OC4)N2C1=O (stereo not drawn) ?
ABCG2 inh: 1; ABCB1 inh: 0; PHOSPHO1 inh: 84*; p47phox inh: 2; PKD1 inh: 14

How did Cc1cccc(NC(=O)c2ccc(F)c(S(=O)(=O)N3CCC4(CC3)OCCO4)c2)c1 do in these assays?
PHOSPHO1 inh: 65*

How did CCCc1ncc(C(O)c2ccccc2OC)n1C (stereo not drawn) do in these assays?
ABCG2 inh: 0; ABCB1 inh: 0; PHOSPHO1 inh: -20; p47phox inh: -3; HSV replic up: inactive; PKD1 inh: -1

What do the screens show for `O=C(N/C(=C\c1ccccc1)C(=O)N1CCOCC1)c1ccccc1Cl`?
PHOSPHO1 inh: 63*

How did S=c1[nH]ncc2ccccc12 do in these assays?
ABCG2 inh: 21; ABCB1 inh: 3; PHOSPHO1 inh: 67*; p47phox inh: -10; HSV replic up: inactive; PKD1 inh: -4

Results for Cn1ncc(N=Cc2ccccc2O)c1C(=O)N1CCOCC1 ?
ABCG2 inh: -1; ABCB1 inh: 1; PHOSPHO1 inh: 11; p47phox inh: active; PKD1 inh: 12

What do the screens show for `O=C(Cn1cc2c(n1)CCCCC2)NCc1ccccc1`?
ABCG2 inh: 1; ABCB1 inh: 1; PHOSPHO1 inh: -3; p47phox inh: -9; HSV replic up: inactive; PKD1 inh: -4

How did CSCCC(NC(N)=O)C(=O)Nc1ccc(C)cc1 (stereo not drawn) do in these assays?
ABCG2 inh: 0; ABCB1 inh: -1; PHOSPHO1 inh: 63*; p47phox inh: -4; HSV replic up: inactive; PKD1 inh: -4

Results for Cc1c(Cl)c(C(=O)NNC(=S)Nc2ccccc2)nn1C ?
ABCG2 inh: 30; ABCB1 inh: 2; PHOSPHO1 inh: 66*; p47phox inh: -9; PKD1 inh: 8

Results for COCCn1nnnc1C(c1cc2cc(C)ccc2[nH]c1=O)N1CCCCCC1 (stereo not drawn) ?
ABCG2 inh: 3; ABCB1 inh: 2; PHOSPHO1 inh: 92*; p47phox inh: -17; HSV replic up: inactive; PKD1 inh: 1

Results for COc1ccc2nc(-c3ccc(Cl)cc3)cc(C(=O)O)c2c1 ?
PHOSPHO1 inh: 29; p47phox inh: -5; HSV replic up: inactive

Results for O=C(c1ccco1)N1N=C(c2cccs2)CC1c1cc([N+](=O)[O-])ccc1O (stereo not drawn) ?
PHOSPHO1 inh: 61*

Results for Cc1ccc(S(=O)(=O)NCC2CCCO2)cc1 (stereo not drawn) ?
PHOSPHO1 inh: 35

How did COc1ccc(NC(=O)C2CCC(CNc3c(N4CCOCC4)c(=O)c3=O)CC2)cc1Cl (stereo not drawn) do in these assays?
PHOSPHO1 inh: 27; p47phox inh: -8; HSV replic up: inactive

What do the screens show for `COc1cc(C(=O)OCC(=O)Nc2cc(-c3cc(C)c(C)cc3C)nn2-c2ccccc2)cc(OC)c1OC`?
ABCG2 inh: 5; ABCB1 inh: 1; PHOSPHO1 inh: 2; p47phox inh: -6; HSV replic up: inactive; PKD1 inh: -7

What do the screens show for `Cc1ccc(S(=O)(=O)NC(CC(C)C)C(=O)Oc2ccc3c4c(c(=O)oc3c2)CCC4)cc1` (stereo not drawn)?
ABCG2 inh: 4; ABCB1 inh: 2; PHOSPHO1 inh: 60*; p47phox inh: 0; HSV replic up: inactive; PKD1 inh: 7

What do the screens show for `COc1ccc(CC(=S)N2CCOCC2)cc1`?
ABCG2 inh: 0; ABCB1 inh: 0; PHOSPHO1 inh: 73*; p47phox inh: 6; HSV replic up: inactive; PKD1 inh: -2

Results for CCc1nnc(NC(=O)CSc2nnc(COc3ccccc3)n2Cc2ccccc2)s1 ?
ABCG2 inh: 4; ABCB1 inh: 1; PHOSPHO1 inh: 60*; p47phox inh: 5; HSV replic up: inactive; PKD1 inh: -1

Results for Clc1cccc(Cl)c1CSc1nnc(/C=C/c2ccccc2)o1 ?
ABCG2 inh: 2; ABCB1 inh: 1; PHOSPHO1 inh: 66*; p47phox inh: -6; PKD1 inh: 14

Results for CCOc1ccc(CCNC(=O)Cn2nc(C)n3cccc3c2=O)cc1OCC ?
PHOSPHO1 inh: 1

Results for O=C(N/N=C\c1cc(Cl)ccc1O)c1ccc(S(=O)(=O)N2CCCCC2)cc1 ?
ABCG2 inh: 6; ABCB1 inh: -1; PHOSPHO1 inh: 11; p47phox inh: -20; HSV replic up: inactive; PKD1 inh: 3

What do the screens show for `COc1ccc(Nc2nnc(SCc3cc([N+](=O)[O-])cc4c3OCOC4)s2)cc1`?
ABCG2 inh: 3; ABCB1 inh: 0; PHOSPHO1 inh: 78*; p47phox inh: -11; HSV replic up: inactive; PKD1 inh: -7

Results for C=CCNc1sc(C(=O)C(C)(C)C)c(N)c1C#N ?
ABCG2 inh: 0; ABCB1 inh: 0; PHOSPHO1 inh: -24; p47phox inh: 11; HSV replic up: inactive; PKD1 inh: -8

Results for CNC(=S)NNC(=O)c1sccc1OCc1cccc(C(F)(F)F)c1 ?
ABCG2 inh: -4; ABCB1 inh: -6; PHOSPHO1 inh: 69*; p47phox inh: 1; HSV replic up: inactive; PKD1 inh: 3

What do the screens show for `O=C1NC(Cc2c[nH]c3ccccc23)C(=O)N1Cc1ccccc1` (stereo not drawn)?
PHOSPHO1 inh: 48

How did Cc1ccc(-c2nc3s/c(=C\c4ccco4)c(=O)n3n2)cc1 do in these assays?
ABCG2 inh: 1; ABCB1 inh: 0; PHOSPHO1 inh: 95*; p47phox inh: -20; HSV replic up: inactive; PKD1 inh: -1

How did O=C(CSc1ccc(Cl)cc1)N/N=C/c1cccnc1 do in these assays?
ABCG2 inh: 3; ABCB1 inh: 0; PHOSPHO1 inh: 40; p47phox inh: 6; HSV replic up: inactive; PKD1 inh: -5

What do the screens show for `Cc1ccccc1NC(=S)Nn1cnnc1`?
PHOSPHO1 inh: 9

How did CSc1ccccc1NC(=O)CSc1nnc(COc2ccccc2)o1 do in these assays?
PHOSPHO1 inh: 27

Results for CCCCCCCCS(=O)c1sc2nc3c(cc2c1N)CCCC3 (stereo not drawn) ?
ABCG2 inh: 1; ABCB1 inh: 0; p47phox inh: -19; HSV replic up: inactive; PKD1 inh: 3

How did COc1ccc(-n2c(Cc3cc(=O)[nH]c(=O)[nH]3)nnc2SCC(=O)Nc2ccccc2)cc1 do in these assays?
ABCG2 inh: 2; ABCB1 inh: 1; PHOSPHO1 inh: -2; p47phox inh: 47*; PKD1 inh: 2

How did CCCCN(CC)CCCNC(=O)c1cn(-c2ccc(OC)cc2)c(=O)c2ccccc12 do in these assays?
PHOSPHO1 inh: 54

What do the screens show for `O=C(Nc1c2c(nn1-c1ccc(Cl)cc1)CS(=O)(=O)C2)c1ccccc1`?
PHOSPHO1 inh: 27

What do the screens show for `COc1ccc2cc(/C=N/NC(=O)c3ccc(CN(c4cccc(Cl)c4Cl)S(C)(=O)=O)cc3)c(Cl)nc2c1`?
ABCG2 inh: -21; ABCB1 inh: -7; PHOSPHO1 inh: -7; p47phox inh: -51; HSV replic up: inactive; PKD1 inh: 4
